ChEMBL document CHEMBL3751796, “Structure-Based Discovery of Novel Cyclophilin A Inhibitors for the Treatment of Hepatitis C Virus Infections” (J Med Chem, 2015)
The source made the active and inactive calls. No cut-off for these calls is given here.

How the values were obtained:
[1] = biological target: T1, Peptidyl-prolyl cis-trans isomerase A (Homo sapiens, UniProt P62937); experiment: Inhibition of recombinant GST-tagged Cyclophilin A (unknown origin) interaction with HCV GST-tagged NS5A at 2 to 4 uM by GST pulldown assay
T1 sequence (P62937 whole entry, looked up): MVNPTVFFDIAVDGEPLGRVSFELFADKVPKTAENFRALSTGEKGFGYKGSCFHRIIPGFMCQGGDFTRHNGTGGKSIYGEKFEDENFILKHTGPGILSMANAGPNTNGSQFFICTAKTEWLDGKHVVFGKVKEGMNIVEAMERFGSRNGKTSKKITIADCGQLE

[2] = tested on: Mus musculus; experiment: Nephrotoxicity in BALB/c mouse assessed as changes in serum creatinine level at 50 mg/kg, iv for 2 weeks; type: toxicity, organism-based; settings: in vivo, 336 h
[3] = Cytotoxicity against HCV infected human Huh7.5 cells assessed as cell death by MTT assay in presence of ribavirin; type: cell-based; settings: huh-7
[4] = tested on: Hepatitis C virus; experiment: Antiviral activity against recombinant HCV genotype 2a JFH1 infected in human […] for 5 hrs measured on day 3 post infection by luciferase reporter gene assay; type: functional, organism-based, Hepacivirus hominis; settings: JFH-1, Huh-7
Outline: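 Huh7.5 cells infected with JFH1-Luc virus (MOI 0.004) for 5 h at 37 °C with 3-fold serial dilutions of compound. Renilla luciferase read from lysates on day 3 postinfection to derive EC50.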

[5] = tested on: Hepatitis C virus; experiment: Antiviral activity against HCV infected in human Huh7.5 cells assessed as inhibition of IL-8 level by ELISA in presence of telaprevir; type: functional, organism-based; settings: Hepacivirus hominis; Huh-7
[6] = Cytotoxicity against HCV genotype 2a JFH1 infected human Huh7.5 cells expressing GFP-fused NS5A assessed as reduction in cell viability measured 72 hrs post infection by hoechst 33342 staining based confocal microscopy; parameters: species or system Huh-7
[7] = tested on: Hepatitis C virus; experiment: Antiviral activity against HCV genotype 1b Con1 infected in human Huh7 cells xenografted in immunodeficient NOD/SCID mouse assessed as inhibition of NS5A expression in liver at 50 mg/kg, ip up to 14 days by Western blot analysis; type: functional, organism-based; settings: Hepacivirus hominis, isolate Con1, Huh-7
Outline: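 Liver tissue from NOD/SCID mice engrafted with Huh7 Con1b replicon cells and dosed ip at 50 mg/kg for 14 days (5 per group). NS5A protein read by SDS-PAGE Western blot with chemiluminescence detection.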

[8] = tested on: Hepatitis C virus; experiment: Antiviral activity against HCV genotype 1b Con1 infected in human Huh7.5 cells assessed as upregulation of IFN-alpha expression incubated up to 96 hrs by ELISA; type: functional, organism-based; settings: Hepacivirus hominis; isolate Con1; Huh-7
Outline: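 Con1b replicon cells, 2 × 10^6/well, treated with 2 μM for up to 4 days at 37 °C. Pooled culture media assayed for IL-8 and IFN-α by ELISA.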

[9] = tested on: Hepatitis C virus; experiment: Antiviral activity against HCV genotype 1b Con1 infected in human Huh7.5 cells assessed as stimulation of OAS1 mRNA expression at 2 uM incubated up to 96 hrs by qRT-PCR method; type: functional, organism-based; settings: Hepacivirus hominis, isolate Con1, Huh-7, TDE = time-dependent effect
Outline: (§1)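 mRNA measured by SYBR Green qRT-PCR using the 2^−ΔΔCT method, normalized to GAPDH and expressed as fold change vs controls.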

[10] = tested on: Hepatitis C virus; experiment: Antiviral activity against HCV genotype 1b Con1 infected in human Huh7.5 cells assessed as inhibition of NS5B expression in total cell lysate at 2 uM by Western blot analysis; type: functional, organism-based; settings: Hepacivirus hominis, isolate Con1, Huh-7
Outline: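 Con1b replicon cells treated with 2 μM. Total lysates, and a membrane fraction prepared by hypotonic buffer, dounce homogenization, 220g spin and then 68 000g for 1 h at 4 °C, analyzed by Western blot for NS5A and NS5B.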

[11] = Cytotoxicity against mock-infected human Huh7.5 cells assessed as reduction in cell viability incubated for 5 hrs by MTT assay; type: cell-based, Huh-7; settings: mock-infected Huh7.5 cells
Outline: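 Mock-infected Huh7.5 cells run alongside the JFH1-Luc antiviral assay with 3-fold serial dilutions. Viability read by MTT assay to give CC50.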

[12] = tested on: Hepatitis C virus; experiment: Antiviral activity against HCV genotype 1b Con1 infected in human Huh7.5 cells assessed as stimulation of IRF9 expression at 2 uM incubated up to 96 hrs by Western blot analysis; type: functional, organism-based; settings: Hepacivirus hominis, isolate Con1, Huh-7, TDE = time-dependent effect
[13] = Selectivity index, ratio of CC50 for mock-infected human Huh7.5 cells to EC50 for recombinant HCV genotype 2a JFH1; parameters: species or system Huh-7
Outline: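 Huh7.5 cells infected with JFH1-Luc virus (MOI 0.004, 5 h, 37 °C) in the presence of 3-fold serial dilutions. EC50 came from Renilla luciferase on day 3. CC50 came from MTT viability of mock-infected Huh7.5 cells treated in parallel. SI = CC50/EC50.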

[14] = biological target: T1, Peptidyl-prolyl cis-trans isomerase A; experiment: Inhibition of human Cyclophilin A interaction with HCV genotype 1b Con1 NS5B in human Huh7.5 cells at 2 uM by co-immunoprecipitation assay; type: cell-based; settings: Huh-7
[15] = tested on: Mus musculus; experiment: Hepatotoxicity in BALB/c mouse assessed as changes in serum alanine transaminase level at 50 mg/kg, iv for 2 weeks by GPT kit assay; type: toxicity, organism-based; settings: in vivo, 336 h
[16] = tested on: Mus musculus; experiment: Toxicity in BALB/c mouse assessed as changes in body weight at 50 mg/kg, iv for 2 weeks; type: organism-based; settings: in vivo, 336 h
[17] = Cytotoxicity against BALB/c mouse splenocytes assessed as reduction in cell viability at 1 to 10 uM; type: cell-based; settings: splenocyte
[18] = tested on: Hepatitis C virus; experiment: Antiviral activity against HCV genotype 1b Con1 infected in human Huh7.5 cells assessed as stimulation of ISG15 expression at 2 uM incubated up to 96 hrs by Western blot analysis; type: functional, organism-based; settings: Hepacivirus hominis, isolate Con1, Huh-7, TDE = time-dependent effect
[19] = organism: Mus musculus; experiment: Inhibition of calcium-dependent calcineurin phosphatase activity in ionomycin-stimulated BALB/c mouse splenocytes assessed as reduction in dephosphorylation of R2 phosphopeptide at 1 to 10 uM preincubated for 20 hrs followed by ionomycin stimulation measured after 4 hrs
Outline: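 Mouse splenocytes (2 × 10^6 cells/well) were incubated with compound for 20 h, then stimulated with 1 μg/mL ionomycin for another 4 h or left unstimulated. Calcineurin activity was measured by dephosphorylation of RII phosphopeptide using a cellular activity kit.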

[20] = tested on: Hepatitis C virus; experiment: Antiviral activity against HCV genotype 1b Con1 infected in human Huh7.5 cells assessed as stimulation of STAT2 mRNA expression at 2 uM incubated up to 96 hrs by qRT-PCR method; type: functional, organism-based; settings: Hepacivirus hominis, isolate Con1, Huh-7, TDE = time-dependent effect; outline: as §1
[21] = Cytotoxicity against HCV genotype 1b Con1 infected human Huh7.5 cells expressing GFP-fused NS5A assessed as reduction in cell viability measured 72 hrs post infection by hoechst 33342 staining based confocal microscopy; parameters: species or system Huh-7
Outline: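 Huh7 replicon cells expressing NS5A-GFP seeded at 2 × 10^3/well and left overnight, then given serially diluted compound. At 72 h, fixed in 2% PFA and nuclei stained with Hoechst 33342 (10 μg/mL). Automated confocal imaging: GFP-positive cells give activity, nuclei counts give cytotoxicity. EC50/CC50 from nonlinear regression.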

[22] = Cytotoxicity against HCV infected human Huh7.5 cells assessed as cell death by MTT assay in presence of telaprevir; type: cell-based; settings: huh-7
[23] = tested on: Hepatitis C virus; experiment: Antiviral activity against HCV infected in human Huh7.5 cells assessed as inhibition of HCV-specific RNA by qRT-PCR method in presence of IFN-alpha; type: functional, organism-based; settings: Hepacivirus hominis; Huh-7
[24] = tested on: Hepatitis C virus; experiment: Antiviral activity against HCV genotype 1b Con1 infected in human Huh7 cells xenografted in immunodeficient NOD/SCID mouse assessed as inhibition of NS5B expression in liver at 50 mg/kg, ip up to 14 days by DAPI staining based confocal microscopy; type: functional, organism-based; settings: Hepacivirus hominis, isolate Con1, Huh-7
[25] = tested on: Hepatitis C virus; experiment: Antiviral activity against HCV genotype 1b Con1 infected in human Huh7.5 cells assessed as reduction of IL-8 mRNA expression at 2 uM incubated up to 96 hrs by qRT-PCR method; type: functional, organism-based; settings: Hepacivirus hominis, isolate Con1, Huh-7, TDE = time-dependent effect; outline: as §1

With `COc1cc(C(C(=O)NC2CCCCC2)N(C(=O)Cc2c[nH]c3ccccc23)c2ccc(C(C)C)cc2)cc(OC)c1OC` (stereo not given) the inhibition [1] was “Active”, the Activity [2] was “Non-toxic” and the Activity [3] was “Non-toxic”. For the same compound, the EC50 [4] was 5.2 µM, the inhibition [5] was “Active” and the CC50 at 72 h [6] was 22.3 µM. The inhibition [7] was “Active”, the Activity [8] was “Active” and the Activity [9] was “tde”. The inhibition [10] was “Active”, the CC50 at 5 h [11] was over 100 µM and the Activity [12] was “tde”. The “Ratio CC50/EC50” value [13] was over 19.2, the inhibition [14] was “Active” and the Activity [15] was “Non-toxic”. The Activity [16] was “Non-toxic”, the Activity [17] was “Non-toxic” and the Activity [18] was “tde”. The inhibition [19] was “inactive”, the Activity [20] was “tde” and the CC50 at 72 h [21] was 12.4 µM. The Activity [22] was “Non-toxic”, the inhibition [23] was “Active” and the inhibition [24] was “Active”. The Activity [25] was “tde”.
